The record followed here is paper PMC11316633 (European journal of medicinal chemistry, 2024).

For one test, the target named is CDK7/Cyclin H/MNAT1 (Homo sapiens, UniProt P50613). The test can be described thus: Adapta Eu kinase assay. The format is biochemical. The procedure, abridged:
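CDK7/Cyclin H/MNAT1 complex tested by an outside contract service in Adapta Eu format, with ATP at its Km concentration.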

The target in a further test is CDK7 (Homo sapiens, UniProt P50613). The test can be described thus: Immunoblot analysis of CDK7 degradation in Jurkat cells. To be noted: Jurkat cells, 16 h, Western blot. The format is cell-based. The procedure, abridged:
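Jurkat cells received test compound at 0.1 or 1 μM for 16 h, 0.1 μM for 0.5–24 h, or a concentration series for 6 h. Other arms were pretreated 2 h with MG132, MLN-4924, parent CDK7 inhibitor or VHL ligand, or used VHL-knockout Jurkat (6 h). Blots: RIPA lysis, 4–20% SDS-PAGE, nitrocellulose, anti-CDK7 1:1000, β-actin 1:5000, IRDye secondaries. Mean ± SEM of three biological replicates.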

Where two headings read alike, the source gives them in different places.

Chain of CDK7/Cyclin H/MNAT1 (P50613 whole entry): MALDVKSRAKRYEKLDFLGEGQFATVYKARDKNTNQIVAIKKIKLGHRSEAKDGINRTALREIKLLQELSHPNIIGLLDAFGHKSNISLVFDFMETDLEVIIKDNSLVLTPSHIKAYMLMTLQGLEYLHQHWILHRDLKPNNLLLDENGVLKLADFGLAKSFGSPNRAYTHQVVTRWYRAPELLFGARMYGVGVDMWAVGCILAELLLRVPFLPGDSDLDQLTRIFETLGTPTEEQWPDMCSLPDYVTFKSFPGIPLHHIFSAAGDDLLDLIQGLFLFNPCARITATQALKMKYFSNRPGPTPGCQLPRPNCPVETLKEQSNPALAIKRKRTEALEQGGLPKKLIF
Chain of CDK7/Cyclin H/MNAT1 (P51946 whole entry partner): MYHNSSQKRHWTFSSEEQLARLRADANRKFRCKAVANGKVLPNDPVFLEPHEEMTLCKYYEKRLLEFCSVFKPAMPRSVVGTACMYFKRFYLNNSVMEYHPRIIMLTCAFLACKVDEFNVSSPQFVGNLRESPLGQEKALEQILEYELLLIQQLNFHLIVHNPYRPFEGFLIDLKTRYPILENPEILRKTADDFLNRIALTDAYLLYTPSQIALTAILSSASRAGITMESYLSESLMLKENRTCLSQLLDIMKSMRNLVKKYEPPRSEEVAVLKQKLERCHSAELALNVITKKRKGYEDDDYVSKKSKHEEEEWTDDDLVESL
Chain of CDK7/Cyclin H/MNAT1 (P51948 whole entry partner): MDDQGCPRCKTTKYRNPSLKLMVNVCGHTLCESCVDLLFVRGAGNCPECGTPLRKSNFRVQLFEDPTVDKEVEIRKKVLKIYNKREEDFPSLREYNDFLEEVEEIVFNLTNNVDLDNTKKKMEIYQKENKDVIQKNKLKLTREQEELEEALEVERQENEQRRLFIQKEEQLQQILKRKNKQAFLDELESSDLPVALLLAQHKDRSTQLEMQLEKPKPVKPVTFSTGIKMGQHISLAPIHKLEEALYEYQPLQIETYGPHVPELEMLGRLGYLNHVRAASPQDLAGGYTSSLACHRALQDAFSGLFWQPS
Chain of CDK7 (P50613 2-346 limits assumed): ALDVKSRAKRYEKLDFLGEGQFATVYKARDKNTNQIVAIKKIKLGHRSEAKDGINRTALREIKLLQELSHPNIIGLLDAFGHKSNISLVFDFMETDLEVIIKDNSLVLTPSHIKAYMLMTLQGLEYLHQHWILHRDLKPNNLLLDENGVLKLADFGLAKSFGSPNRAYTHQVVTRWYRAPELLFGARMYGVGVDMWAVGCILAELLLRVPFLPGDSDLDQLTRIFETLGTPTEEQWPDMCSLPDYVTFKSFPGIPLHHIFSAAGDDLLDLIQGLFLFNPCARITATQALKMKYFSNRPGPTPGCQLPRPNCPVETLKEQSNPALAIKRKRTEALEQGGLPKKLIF
Chain of CDK7 (P51946 whole entry partner): as the sequence (P51946 whole entry partner) above
Chain of CDK7 (P51948 whole entry partner): as the sequence (P51948 whole entry partner) above

For `CN(C)C[C@@H](NC(=O)N1Cc2c(NC(=O)c3ccc(C(=O)NCCCC#Cc4cccc5c4C(=O)N(C4CCC(=O)NC4=O)C5=O)cc3)n[nH]c2C1(C)C)c1ccccc1` (stereo partly drawn) [Compound 8, N1-(5-(((S)-2-(dimethylamino)-1-phenylethyl)carbamoyl)-6,6-dimethyl-1,4,5,6-tetrahydropyrrolo[3,4-c]pyrazol-3-yl)-N4-(5-(2-(2,6-dioxopiperidin-3-yl)-1,3-dioxoisoindolin-4-yl)pent-4-yn-1-yl)terephthalamide], at CDK7/Cyclin H/MNAT1, the IC50 is 6.9 nM.
In the case of `Cc1ncsc1-c1ccc([C@H](C)NC(=O)[C@@H]2C[C@@H](O)CN2C(=O)[C@@H](NC(=O)CCNC(=O)c2ccc(C(=O)Nc3n[nH]c4c3CN(C(=O)N[C@H](CN(C)C)c3ccccc3)C4(C)C)cc2)C(C)(C)C)cc1` [Compound 10, N1-(5-(((S)-2-(dimethylamino)-1-phenylethyl)carbamoyl)-6,6-dimethyl-1,4,5,6-tetrahydropyrrolo[3,4-c]pyrazol-3-yl)-N4-(3-(((S)-1-((2S,4R)-4-hydroxy-2-(((S)-1-(4-(4-methylthiazol-5-yl)phenyl)ethyl)carbamoyl)pyrrolidin-1-yl)-3,3-dimethyl-1-oxobutan-2-yl)amino)-3-oxopropyl)terephthalamide], on CDK7 (1 μM), the “CDK7 degradation (in words)” value was “moderate degradation”.
Turning to `Cc1ncsc1-c1ccc([C@H](C)NC(=O)[C@@H]2C[C@@H](O)CN2C(=O)[C@@H](NC(=O)CCCCCCCNC(=O)c2ccc(C(=O)Nc3n[nH]c4c3CN(C(=O)N[C@H](CN(C)C)c3ccccc3)C4(C)C)cc2)C(C)(C)C)cc1` [Compound 13, N1-(5-(((S)-2-(dimethylamino)-1-phenylethyl)carbamoyl)-6,6-dimethyl-1,4,5,6-tetrahydropyrrolo[3,4-c]pyrazol-3-yl)-N4-(8-(((S)-1-((2S,4R)-4-hydroxy-2-(((S)-1-(4-(4-methylthiazol-5-yl)phenyl)ethyl)carbamoyl)pyrrolidin-1-yl)-3,3-dimethyl-1-oxobutan-2-yl)amino)-8-oxooctyl)terephthalamide], at CDK7 (0.1 μM or 1 μM), the “reduction in CDK7 protein” value was “more than 80%”. On CDK7/Cyclin H/MNAT1, this compound showed an IC50 of 7.8 nM.
In turn, `Cc1ncsc1-c1ccc([C@H](C)NC(=O)[C@@H]2C[C@@H](O)CN2C(=O)[C@@H](NC(=O)CCOCCOCCNC(=O)c2ccc(C(=O)Nc3n[nH]c4c3CN(C(=O)N[C@H](CN(C)C)c3ccccc3)C4(C)C)cc2)C(C)(C)C)cc1` [Compound 15, N1-(5-(((S)-2-(dimethylamino)-1-phenylethyl)carbamoyl)-6,6-dimethyl-1,4,5,6-tetrahydropyrrolo[3,4-c]pyrazol-3-yl)-N4-(2-(2-(3-(((S)-1-((2S,4R)-4-hydroxy-2-(((S)-1-(4-(4-methylthiazol-5-yl)phenyl)ethyl)carbamoyl)pyrrolidin-1-yl)-3,3-dimethyl-1-oxobutan-2-yl)amino)-3-oxopropoxy)ethoxy)ethyl)terephthalamide] showed an IC50 against CDK7/Cyclin H/MNAT1 of 7.6 nM.
As to `Cc1ncsc1-c1ccc([C@H](C)NC(=O)[C@@H]2C[C@@H](O)CN2C(=O)[C@@H](NC(=O)CCCCCc2ccc(C(=O)Nc3n[nH]c4c3CN(C(=O)N[C@H](CN(C)C)c3ccccc3)C4(C)C)cc2)C(C)(C)C)cc1` [Compound 18, N-((S)-2-(dimethylamino)-1-phenylethyl)-3-(4-(6-(((S)-1-((2S,4R)-4-hydroxy-2-(((S)-1-(4-(4-methylthiazol-5-yl)phenyl)ethyl)carbamoyl)pyrrolidin-1-yl)-3,3-dimethyl-1-oxobutan-2-yl)amino)-6-oxohexyl)benzamido)-6,6-dimethyl-4,6-dihydropyrrolo[3,4-c]pyrazole-5(1H)-carboxamide], the “CDK7 degradation (in words)” value on CDK7 (0.1 μM or 1 μM) is reported as “slightly decreased degradation activity”. Half-maximal inhibition on CDK7/Cyclin H/MNAT1 (IC50) required 20.3 nM.
On to `Cc1ncsc1-c1ccc(CNC(=O)C2CC(O)CN2C(=O)C(NC(=O)C2(F)CC2)C(C)(C)C)c(OCCCCCCCCNC(=O)c2ccc(C(=O)Nc3n[nH]c4c3CN(C(=O)N[C@H](CN(C)C)c3ccccc3)C4(C)C)cc2)c1` (stereo partly drawn) [Compound 20, N1-(5-(((S)-2-(dimethylamino)-1-phenylethyl)carbamoyl)-6,6-dimethyl-1,4,5,6-tetrahydropyrrolo[3,4-c]pyrazol-3-yl)-N4-(8-(2-((1-(2-(1-fluorocyclopropane-1-carboxamido)-3,3-dimethylbutanoyl)-4-hydroxypyrrolidine-2-carboxamido)methyl)-5-(4-methylthiazol-5-yl)phenoxy)octyl)terephthalamide], for which the “CDK7 degradation (in words)” value on CDK7 (1 μM) is given as “moderate reduction of CDK7 protein levels”. At CDK7/Cyclin H/MNAT1, the half-maximal inhibitory concentration (IC50) is 12.1 nM.
On to `Cc1ncsc1-c1ccc(CNC(=O)C2CC(O)CN2C(=O)C(NC(=O)C2(F)CC2)C(C)(C)C)c(OCCOCCOCCNC(=O)c2ccc(C(=O)Nc3n[nH]c4c3CN(C(=O)N[C@H](CN(C)C)c3ccccc3)C4(C)C)cc2)c1` (stereo partly drawn) [Compound 21, N1-(5-(((S)-2-(dimethylamino)-1-phenylethyl)carbamoyl)-6,6-dimethyl-1,4,5,6-tetrahydropyrrolo[3,4-c]pyrazol-3-yl)-N4-(2-(2-(2-(2-((1-(2-(1-fluorocyclopropane-1-carboxamido)-3,3-dimethylbutanoyl)-4-hydroxypyrrolidine-2-carboxamido)methyl)-5-(4-methylthiazol-5-yl)phenoxy)ethoxy)ethoxy)ethyl)terephthalamide], for which the “CDK7 degradation (in words)” value on CDK7 (1 μM) is on record as “moderate reduction of CDK7 protein levels”. On CDK7/Cyclin H/MNAT1, this compound gave a 50% inhibitory concentration (IC50) of 13.4 nM.
For the compound `CC(=O)N[C@H](C(=O)N1C[C@H](O)C[C@H]1C(=O)N[C@@H](C)c1ccc(-c2scnc2C(=O)NCCCCCNC(=O)c2ccc(C(=O)Nc3n[nH]c4c3CN(C(=O)N[C@H](CN(C)C)c3ccccc3)C4(C)C)cc2)cc1)C(C)(C)C` [Compound 22, N1-(5-(5-(4-((S)-1-((2S,4R)-1-((S)-2-acetamido-3,3-dimethylbutanoyl)-4-hydroxypyrrolidine-2-carboxamido)ethyl)phenyl)thiazole-4-carboxamido)pentyl)-N4-(5-(((S)-2-(dimethylamino)-1-phenylethyl)carbamoyl)-6,6-dimethyl-1,4,5,6-tetrahydropyrrolo[3,4-c]pyrazol-3-yl)terephthalamide], the “CDK7 degradation (in words)” value on CDK7 (1 μM) was “moderate reduction of CDK7 protein levels”.
Regarding “N1-(5-(((R)-2-(dimethylamino)-1-phenylethyl)carbamoyl)-6,6-dimethyl-1,4,5,6-tetrahydropyrrolo[3,4-c]pyrazol-3-yl)-N4-((S)-14-((2S,4R)-4-hydroxy-2-(((S)-1-(4-(4-methylthiazol-5-yl)phenyl)ethyl)carbamoyl)pyrrolidine-1-carbonyl)-15,15-dimethyl-12-oxo-3,6,9-trioxa-13-azahexadecyl)terephthalamide [Compound 16]”, on CDK7/Cyclin H/MNAT1 (read-out: IC50 (CDK7 binding affinity, Table 2), VHL-based compounds, Adapta Eu kinase assay, Km ATP), the half-inhibitory concentration (IC50) came to 13.7 nM.
